Cytotoxicity data for 98 compounds are collected here from ChEMBL document CHEMBL4513216, “Probing the Open Global Health Chemical Diversity Library for Multistage-Active Starting Points for Next-Generation Antimalarials” (ACS Infect Dis, 2020).

Each structure is given as a SMILES string.

This data set can be described thus: Toxicity liver stage against HepG2, at 10uM. The format is cell-based. Also noted: test concentration 10 uM, cell line HepG2-A16-CD81EGFP. The settings on record: human, HepG2-A16-CD81EGFP cells; read-out: INHIBITION
A digest of the protocol:
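Uninfected HepG2-A16-CD81EGFP cells, 3 × 10^3 per well, 1536-well, plated on prespotted compound at 10 μM final, parasite-free screening media added to match infected plates; puromycin 10 μM positive, DMSO 0.5% negative; run in parallel with 48 h PbLuc assay at 37 °C, 5% CO2; viability by CellTiter-Glo luminescence, normalized to controls.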
Consider `CS(=O)(=O)c1ccc(-c2c[nH]c([C@@H]3COCCN3)n2)cc1`, for which the cytotoxicity at 10 µM turned out to be 5.29%.

Consider `COCC(=O)Nc1ccc(-c2noc([C@@H]3CCCN3C)n2)cn1`, for which the cytotoxicity at 10 µM was determined as 6.65%.

For `O=C(Nc1ccc2c(c1)OCCO2)N1CCCC1c1ccco1` (stereo not drawn), the cytotoxicity at 10 µM worked out at 8.2%.

Consider `c1ccc(N2CCc3ncnc(C4CC4)c3CC2)nc1`, for which the cytotoxicity at 10 µM is -157%.

As to `Cn1c2c(c(=O)n1C)CN(C(=O)c1ccsc1)CCC2`, the cytotoxicity at 10 µM was 5.04%.

`COCC1Cn2nnc(-c3cnn(C)c3)c2CN1Cc1ccc(C)o1` (stereo not drawn): the cytotoxicity at 10 µM is 4.82%.

For the compound `CCOCC(=O)N1CCCn2c(CN3CCCCC3)nnc2C1`, the cytotoxicity at 10 µM is -110%.

Consider `Cc1ccccc1OCC(=O)N1CC[C@]2(C[C@@H](OCC3CC3)CO2)C1`, for which the cytotoxicity at 10 µM was determined as 3.1%.

Take `O=S(=O)(C1CC1)N1CCC2(CC1)CC(Oc1ccccn1)CO2` (stereo not drawn): the cytotoxicity at 10 µM was -139%.

In the case of `Cc1csc2c(C3CCCN(C(=O)CCCn4cncn4)C3)nc(C)n12` (stereo not drawn), the cytotoxicity at 10 µM was 7.69%.

Take `O=C(O)c1ccccc1-n1cnc(CN2CCc3ccccc32)c1`: the cytotoxicity at 10 µM was determined as 11.7%.

For `CSc1ncc(C(=O)N(C)C(C)Cc2ccccn2)cn1` (stereo not drawn), the cytotoxicity at 10 µM turned out to be 15.9%.

Turning to `CNC(=O)c1cccc(CC2COCCN(Cc3ccc(C)o3)C2)n1` (stereo not drawn), the cytotoxicity at 10 µM was 0.166%.

`O=C(c1cccnc1)N1CCCC1c1cc[nH]n1` (stereo not drawn): the cytotoxicity at 10 µM was -26.5%.

Take `O=C(CCn1c(C(F)F)cc2cccnc21)NC1CCCC1`: the cytotoxicity at 10 µM was -40.5%.

Take `Cn1nccc1C(=O)N1Cc2cc(Cl)ccc2OC2(CCOCC2)C1`: the cytotoxicity at 10 µM was determined as 19.7%.

Regarding `O=C(Cc1ccsc1)N1CCC(c2noc(-c3ccncc3)n2)CC1`, the cytotoxicity at 10 µM is -22.1%.

Take `NC(=O)CN1CCCC(CCCc2ccccn2)(C(N)=O)C1` (stereo not drawn): the cytotoxicity at 10 µM is -23.5%.

Take `O=C(Cc1ccsc1)N1CCC(c2n[nH]c3nccnc23)CC1`: the cytotoxicity at 10 µM was -10.6%.

For `COc1ccccc1CC(C)N(C)CCS(C)(=O)=O` (stereo not drawn), the cytotoxicity at 10 µM stood at 7.57%.

On to `CC(NCCCn1ccnc1)c1ccc(N2CCCS2(=O)=O)cc1` (stereo not drawn), for which the cytotoxicity at 10 µM is -7.49%.

For the compound `CCc1noc(C(C)N2CCc3c(ncn3C3CC3)C2)n1` (stereo not drawn), the cytotoxicity at 10 µM was found to be 4.36%.

For `COc1ccc(C(NC(=O)c2cccc[n+]2[O-])C2CC2)cc1` (stereo not drawn), the cytotoxicity at 10 µM was determined as 7.12%.

`CCn1cc(S(=O)(=O)NCc2ccnc(-n3ccnc3)c2)cn1`: the cytotoxicity at 10 µM was -1.78%.

Take `O=C(NCC1CCS(=O)(=O)C1)N(Cc1ccncc1)C1CC1` (stereo not drawn): the cytotoxicity at 10 µM was -138%.

For the compound `CSCc1ccc(CNCCCN2CCOCC2)o1`, the cytotoxicity at 10 µM turned out to be 5.81%.

On to `CC(Nc1ccc(N2C(=O)CCCC2=O)cc1)c1ccc(C#N)cc1` (stereo not drawn), for which the cytotoxicity at 10 µM is 8.71%.

With `CCOCC(=O)Nc1ncc(I)cc1C`, the cytotoxicity at 10 µM is -4.76%.

In the case of `Cc1ccc(NC2CCN(C(=O)CCCc3ccccn3)CC2)cc1`, the cytotoxicity at 10 µM amounted to 13.3%.

Regarding `Cc1ccc(C(=O)Nc2ccn(CCC(N)=O)n2)cc1`, the cytotoxicity at 10 µM was found to be 2.42%.

On to `CCC(CO)NC(=O)NCc1cc(C#N)ccc1F` (stereo not drawn), for which the cytotoxicity at 10 µM is -1.22%.

For the compound `N#Cc1cccc(CN2C(=O)c3ccccc3CS2(=O)=O)c1`, the cytotoxicity at 10 µM is -2.14%.

In the case of `Cn1cnnc1CCNC(=O)c1ccccc1OC1CCC1`, the cytotoxicity at 10 µM is -2.94%.

As for `CN(C)CCn1ccc2ccc(NC(=O)c3ccncc3F)cc21`, the cytotoxicity at 10 µM was -1.53%.

Take `CC(C)OCCN1CCN(C(=O)c2cc(-n3cccn3)ccn2)CC1`: the cytotoxicity at 10 µM was -0.158%.

Take `Cc1nc(-c2ccccc2)ccc1C(=O)N1CCn2c(C)nnc2C1`: the cytotoxicity at 10 µM came out at 4.01%.

For `CCc1nnc2ccc(NCC3(O)CCOCC3)nn12`, the cytotoxicity at 10 µM was -0.439%.

Regarding `CC(C)c1cnc(CN2C(=O)CC3(CCSC3)C2=O)o1` (stereo not drawn), the cytotoxicity at 10 µM is 17.2%.

Consider `CC(C)(C)c1cnc(CN2C(=O)CC3(CCSC3)C2=O)o1` (stereo not drawn), for which the cytotoxicity at 10 µM came out at 7.28%.

`CCc1nc(CC(=O)NC(C#N)CC(C)C)cs1` (stereo not drawn): the cytotoxicity at 10 µM turned out to be 9.17%.

For `Cc1nnc(CN(Cc2ccccc2Cl)C2CCCC2)o1`, the cytotoxicity at 10 µM stood at 0.256%.

For `OCc1ccncc1NCc1cnc(-c2ccccn2)s1`, the cytotoxicity at 10 µM was -17.4%.

On to `CC(Cn1cccn1)NC(=O)N(C)Cc1ccsc1` (stereo not drawn), for which the cytotoxicity at 10 µM was -3.81%.

As for `CNC(=O)NC(=O)CN(Cc1ccc(C#N)cc1)Cc1cccc(F)c1`, the cytotoxicity at 10 µM turned out to be 5.51%.

Regarding `O=C(Nc1ccc(-n2cccn2)c(F)c1)C1CCN(C(=O)C2CC2)CC1`, the cytotoxicity at 10 µM was 1.48%.

As to `CC(=O)N1CCN(C2CCCCc3ccccc32)CC1` (stereo not drawn), the cytotoxicity at 10 µM is -46.3%.

As for `Cc1nncn1CCNC(=O)C(C)(C)c1cccc(C(F)(F)F)c1`, the cytotoxicity at 10 µM was found to be 8.63%.

With `Cc1ccc(C2COCCN2C(=O)c2ccc(N(C)C)cc2)o1` (stereo not drawn), the cytotoxicity at 10 µM came out at 4%.

As for `CCc1cc(NCC(O)CN2CCCCC2)n2ncnc2n1` (stereo not drawn), the cytotoxicity at 10 µM was -7.45%.

In the case of `Cc1nc(C)n(CC2CCCN(Cc3nnc(-c4ccco4)o3)C2)n1` (stereo not drawn), the cytotoxicity at 10 µM is -8.33%.

As for `O=C(NCc1cc[nH]n1)NC1CCCN(c2ncccn2)C1` (stereo not drawn), the cytotoxicity at 10 µM is -2.26%.

In the case of `Nc1ncc(C(=O)N2CCC(O)(CO)CC2)c(-c2ccccc2)n1`, the cytotoxicity at 10 µM was -144%.

Turning to `CN1CCN(C(=O)N2CCC3(CCCN(C4CCOCC4)C3=O)C2)CC1` (stereo not drawn), the cytotoxicity at 10 µM is -129%.

On to `CCC(CO)N(Cc1ccco1)C(=O)c1ccccc1SC` (stereo not drawn), for which the cytotoxicity at 10 µM was found to be 6.41%.

In the case of `NC(=O)CCC(=O)N1CCc2[nH]nc(-c3ccc4c(c3)OCO4)c2C1`, the cytotoxicity at 10 µM is -142%.

For `Cc1ccncc1C(=O)N1CC[C@@]2(O)CCN(C3CCCCC3)C[C@H]2C1`, the cytotoxicity at 10 µM was -125%.

For the compound `CCCSCC(=O)N1CCN(c2ccc(C)cc2)CC1C` (stereo not drawn), the cytotoxicity at 10 µM is -165%.

Turning to `CCC1(O)CCCN(c2nc(-c3ccccn3)nc3c2c(C)nn3C)C1` (stereo not drawn), the cytotoxicity at 10 µM was found to be 3.11%.

For the compound `CCc1ccccc1CN1CCC(N2CCCC2=O)CC1`, the cytotoxicity at 10 µM was -2.53%.

For `CN(Cc1ccc2c(c1)OCO2)C(=O)c1ccc(C2CCCO2)s1` (stereo not drawn), the cytotoxicity at 10 µM stood at 5.6%.

On to `Cc1cc2cccc(NC(=O)N3CCC(N(C)C)C3)c2o1` (stereo not drawn), for which the cytotoxicity at 10 µM was 1.97%.

In the case of `O=C(c1cscn1)N1CCC(Cn2cc(-c3ccsc3)nn2)CC1`, the cytotoxicity at 10 µM worked out at 0.259%.

Take `CN(C(=O)c1ccc2c(c1)nc(N1CC[C@H](O)C1)n2C)C1CCSCC1`: the cytotoxicity at 10 µM was -13%.

Turning to `CC(C)N(C)CC(=O)N1CCCC(c2ccc(C(=O)O)cc2)C1` (stereo not drawn), the cytotoxicity at 10 µM is -6.09%.

As for `CSc1cccc(CN(C)C(=O)C2CC(=O)N(CCN(C)C)C2)c1` (stereo not drawn), the cytotoxicity at 10 µM was -16.5%.

`COc1ccc(S(=O)(=O)NC(=O)COC2CCCC2)cc1`: the cytotoxicity at 10 µM is -2.55%.

`Cc1nc(C)n(CC2CCCN(Cc3ncc(C(C)(C)C)o3)C2)n1` (stereo not drawn): the cytotoxicity at 10 µM was -5.95%.

As for `CC(C)c1nccc(N2CCN(CC(=O)N3CCOCC3)CC2)n1`, the cytotoxicity at 10 µM is -8.68%.

For the compound `CCN(CC1CCOC1)C(=O)c1ccccc1S(=O)(=O)CC` (stereo not drawn), the cytotoxicity at 10 µM was -2.15%.

For `Cc1ccc(F)cc1NS(=O)(=O)c1cc2c(c(C(=O)O)c1)OCCO2`, the cytotoxicity at 10 µM is -3.88%.

As to `Cc1cc(NC(=O)CN2CCN(c3nc(C)cs3)C(C)C2)on1` (stereo not drawn), the cytotoxicity at 10 µM is -1.81%.

For `CCOc1ncccc1NC(=O)NCC(C)O` (stereo not drawn), the cytotoxicity at 10 µM was -5.68%.

In the case of `CC(C)c1cnc(CN(C)C2CCN(CCc3cnn(C)c3)C2)o1` (stereo not drawn), the cytotoxicity at 10 µM is -7.12%.

On to `CC(O)CN1CCN(C(=O)c2sccc2C2CC2)CC1` (stereo not drawn), for which the cytotoxicity at 10 µM came out at 1.83%.

For the compound `CCc1n[nH]c(C2CN(C(=O)c3cncnc3CC)CCO2)n1` (stereo not drawn), the cytotoxicity at 10 µM is -5.65%.

As for `O=C(CCc1nccs1)N1CCCC(n2ccnc2)C1` (stereo not drawn), the cytotoxicity at 10 µM was -16%.

As for `COCCc1noc(CN2CCCC(Cn3cncn3)C2)n1` (stereo not drawn), the cytotoxicity at 10 µM was -2.55%.

Regarding `O=C(c1cccc2c1OCCO2)N1CCCC(n2cccn2)C1` (stereo not drawn), the cytotoxicity at 10 µM was -3.73%.

On to `Cc1ncsc1C(=O)N1CCCC1c1c(C)nn(C)c1Cl` (stereo not drawn), for which the cytotoxicity at 10 µM is -1.9%.

On to `N#Cc1cc(NS(=O)(=O)c2cc(C(=O)O)cc(Cl)c2Cl)ccc1F`, for which the cytotoxicity at 10 µM was -1.37%.

For the compound `Cc1nn(C)c(C)c1C1COCCN1C(=O)c1n[nH]c2ccccc12` (stereo not drawn), the cytotoxicity at 10 µM is -8.72%.

Regarding `O=C(NCCNc1ncccn1)C1CCN(c2ncccn2)CC1`, the cytotoxicity at 10 µM is -7.67%.

For the compound `c1ccc(CNC2CCc3ncnn3C2)nc1` (stereo not drawn), the cytotoxicity at 10 µM was -6.69%.

For `Cc1ncc(CNC(=O)N(C)C2CCN(c3ccccc3)C2=O)s1` (stereo not drawn), the cytotoxicity at 10 µM is -14.7%.

Regarding `CN(C)c1ncccc1CNC(=O)N1CCCC1c1ccsc1` (stereo not drawn), the cytotoxicity at 10 µM was -6.33%.

Regarding `Cc1ccc(NC2CCN(C(=O)Cc3ccc(C#N)cc3)CC2)nn1`, the cytotoxicity at 10 µM was -6.83%.

Turning to `O=C(C1CC1)N1CC2(CCNCC2)C1`, the cytotoxicity at 10 µM is -0.832%.

For the compound `O=C(c1cc(C2CCCCN2CCO)n[nH]1)N1CCOCC1` (stereo not drawn), the cytotoxicity at 10 µM was -24.5%.

Consider `Cc1nc(CN2CCC3(CCCN(Cc4cnn(C)c4)C3)C2=O)cs1` (stereo not drawn), for which the cytotoxicity at 10 µM was -5.74%.

Regarding `COCC1c2c(cnn2CC2CC2)CCN1Cc1cccs1` (stereo not drawn), the cytotoxicity at 10 µM is -6.61%.

`Cc1cc(CN2CCC3(CC2)CC(Nc2ncccn2)CO3)nn1C` (stereo not drawn): the cytotoxicity at 10 µM was -1.84%.

As for `c1cnc(NCc2noc3c2CN(CCN2CCCC2)CC3)nc1`, the cytotoxicity at 10 µM was -7.36%.

In the case of `CC(=O)N1[C@H](CN(C)C)C[C@@H]2CN(c3ncc(F)cn3)CC[C@@H]21`, the cytotoxicity at 10 µM came out at 5.56%.

On to `O=C(c1ncccn1)N1CC[C@H]2OCC[C@@]2(COc2ccccn2)C1`, for which the cytotoxicity at 10 µM was -146%.

On to `CN1CCN(C(=O)[C@H]2C[C@@H]3CN(c4ncc(F)cn4)C[C@@H]3N2C)CC1`, for which the cytotoxicity at 10 µM is -136%.

`CC(C)Nc1ncnc2c1CCN(C(=O)NCc1cccnc1)CC2`: the cytotoxicity at 10 µM was -150%.

As to `COC(=O)Cn1c(=O)[nH]c2cn(-c3ccc(C)cc3)c(=O)n21`, the cytotoxicity at 10 µM was found to be 0.413%.

On to `O=C(NCC1(COc2cnccn2)C[C@@H](O)[C@@H](O)C1)C1CCOCC1` (stereo partly drawn), for which the cytotoxicity at 10 µM was -2.48%.
